Structures are written as SMILES. Where only a bound is given, the exact number is not on record here.

The IC50 is the midpoint of a concentration-inhibition curve. In general, CC50 refers to the concentration that lowers cell viability or growth by half.

Data set [1] is described as follows: Selectivity index, ratio of CC50 for cytotoxicity against Balb/c mouse peritoneal macrophages to IC50 for antileishmanial activity against Leishmania amazonensis MHOM/BR/77/LTB0016 promastigotes. The note with it: read-out: Ratio CC50/IC50. It counts as toxicity. In short, it runs like this:
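SI calculated as macrophage CC50 divided by promastigote IC50. Both values come from 72 h assays: macrophages in RPMI at 37 °C and promastigotes in Schneider's medium at 26 °C with resazurin read-out.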

The subject of data set [2] is Leishmania amazonensis. The experiment in a line: Antileishmanial activity against Leishmania amazonensis MHOM/BR/77/LTB0016 promastigotes after 72 hrs by resazurin dye based assay. The format is functional, organism-based. The note with it: MHOM/BR/77/LTB0016, 72 h. In short, it runs like this: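 Promastigotes grown in Schneider's insect medium with 10% HIFCS, started at 1.0×10^6 cells/mL with or without a range of compound concentrations, 26 °C for 72 h. Viability read by resazurin. IC50 by logarithmic regression. Three independent experiments in triplicate, mean ± SD.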

The test system of data set [3] is Leishmania amazonensis. The experiment in a line: Antileishmanial activity against Leishmania amazonensis MHOM/BR/77/LTB0016 amastigotes infected in Balb/c mouse peritoneal macrophages after 72 hrs by hematological dye based light microscopic method. It counts as functional, organism-based. The note with it: MHOM/BR/77/LTB0016, 72 h. In short, it runs like this:
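Resident BALB/c peritoneal macrophages plated at 1×10^6/mL in RPMI, 1 h at 37 °C in 5% CO2, non-adherent cells washed off. Infected with stationary-phase promastigotes at 3:1 parasite/macrophage for 4 h, free parasites washed off, compounds added for 72 h. Slides stained with hematological dye, infected cells and amastigotes counted in at least 100 macrophages per sample. IC50 by nonlinear regression. Three independent experiments.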

A short description of data set [4]: Cytotoxicity against Balb/c mouse peritoneal macrophages assessed as reduction in cell viability after 72 hrs by resazurin assay. The format is cell-based, Peritoneal macrophage. In short, it runs like this: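 Peritoneal cells collected by lavage in RPMI 1640 with 10% HIFCS, 2 mM L-glutamine, 1 mM pyruvate, streptomycin and penicillin. Adjusted to 1.0×10^6 cells/mL, plated in triplicate, 1 h at 37 °C in 5% CO2, non-adherent cells washed off. […] Three independent experiments, mean ± SD.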

The nature of data set [5]: Solubility of the compound in Schneider's insect medium supplemented with 10% HIFCS. The format is physicochemical.
Data set [6] in a line: Solubility of the compound in RPMI 1640 medium. The format is physicochemical.

In the case of `CC1(Cc2ccccc2)CC(S(=O)(=O)c2ccc(F)cc2)=C(c2ccc(/C(N)=N/O)cc2)O1` (stereo unspecified), the selectivity ratio in data set [1] stood at 18.9. Further, the concentration for half-maximal inhibition (IC50) in the data set on Leishmania amazonensis [2] was 5.4 µM; with Leishmania amazonensis [3], 7.9 µM. In addition, the CC50 at 72 h in data set [4] worked out at 102 µM.

Regarding `CCC1(CC)CC(S(=O)(=O)c2ccc(F)cc2)=C(c2ccc(/C(N)=N/O)cc2)O1`, in data set [1], the selectivity ratio stood at 3. Further, 30.2 µM corresponded to half-maximal inhibition in the data set with Leishmania amazonensis [2] (IC50). Moreover, in data set [4], the CC50 at 72 h is 91.4 µM.

Take `CC1(Cc2cccc(/C(N)=N/O)c2)CC(S(=O)(=O)c2ccc(F)cc2)=C(c2ccc(/C(N)=N/O)cc2)O1` (stereo unspecified): in data set [5], the solubility entry is on record as “Insoluble”. In the data set on Leishmania amazonensis [2], this compound yielded an IC50 of more than 100 µM. Besides, in data set [4], the half-maximal cytotoxic concentration (CC50) at 72 h turned out to be 50.2 µM.

Take `CC1(Cc2ccc([N+](=O)[O-])cc2)CC(S(=O)(=O)c2ccc(F)cc2)=C(c2ccc(/C(N)=N/O)cc2)O1` (stereo unspecified): in data set [1], the selectivity ratio was 5.8. The IC50 with Leishmania amazonensis [2] stood at 16.7 µM. Also, in data set [4], the CC50 at 72 h stood at 97.4 µM.

Take `Cc1ccccc1CC1(C)CC(S(=O)(=O)c2ccc(F)cc2)=C(c2ccc(/C(N)=N/O)cc2)O1` (stereo unspecified): in data set [1], the selectivity ratio is 37. Besides, the values for the IC50 in the data set with Leishmania amazonensis [2] and in the data set on Leishmania amazonensis [3] were 2.1 µM and 7.2 µM, respectively. Besides, the CC50 at 72 h in data set [4] stood at 77.6 µM.

Turning to `Cc1cccc(CC2(C)CC(S(=O)(=O)c3ccc(F)cc3)=C(c3ccc(/C(N)=N/O)cc3)O2)c1` (stereo unspecified), the selectivity ratio in data set [1] was determined as 19.9. The half-inhibitory concentration (IC50) in the data set on Leishmania amazonensis [2] was determined as 5.6 µM; with Leishmania amazonensis [3], 6.7 µM. Further, in data set [4], the half-maximal cytotoxic concentration (CC50) at 72 h amounted to 112 µM.

For the compound `CC1(Cc2ccccc2Br)CC(S(=O)(=O)c2ccc(F)cc2)=C(c2ccc(/C(N)=N/O)cc2)O1` (stereo unspecified), in data set [1], the selectivity ratio was determined as 12. The concentration for half-maximal inhibition (IC50) was found to be 9.1 µM in the data set with Leishmania amazonensis [2] and 9.3 µM in the data set with Leishmania amazonensis [3]. In addition, the CC50 at 72 h in data set [4] was 109 µM.

Regarding `CC1(Cc2ccccc2C(F)(F)F)CC(S(=O)(=O)c2ccc(F)cc2)=C(c2ccc(/C(N)=N/O)cc2)O1` (stereo unspecified), the selectivity ratio in data set [1] was determined as 21.9. Moreover, the IC50 in the data set with Leishmania amazonensis [2] was 4.8 µM; in the data set with Leishmania amazonensis [3], 10.2 µM. For the same compound, in data set [4], the CC50 at 72 h was 105 µM.

Regarding `N/C(=N\O)c1ccc(C2=C(S(=O)(=O)c3ccc(F)cc3)CC3(CCCCC3)O2)cc1`, the selectivity ratio in data set [1] is 1.9. The compound further yielded an IC50 with Leishmania amazonensis [2] of 49.5 µM. The half-maximal cytotoxic concentration (CC50) at 72 h in data set [4] worked out at 92.9 µM.

`CC1(Cc2cccc([N+](=O)[O-])c2)CC(S(=O)(=O)c2ccc(F)cc2)=C(c2ccc(/C(N)=N/O)cc2)O1` (stereo unspecified): the selectivity ratio in data set [1] turned out to be 7.5. This compound showed an IC50 with Leishmania amazonensis [2] of 11.6 µM. Moreover, the half-maximal cytotoxic concentration (CC50) at 72 h in data set [4] worked out at 86.6 µM.

Turning to `CC1(Cc2cccc(CO)c2)CC(S(=O)(=O)c2ccc(F)cc2)=C(c2ccc(/C(N)=N/O)cc2)O1` (stereo unspecified), the solubility entry in data set [6] and in data set [5] was “Insoluble” in each case. The IC50 in the data set with Leishmania amazonensis [2] is more than 100 µM. In data set [4], the CC50 at 72 h is more than 100 µM.

On to `CC1(Cc2ccc(CO)cc2)CC(S(=O)(=O)c2ccc(F)cc2)=C(c2ccc(/C(N)=N/O)cc2)O1` (stereo unspecified), for which the solubility result in data set [6] and in data set [5] was “Insoluble” in each case. Also, the 50% inhibitory concentration (IC50) with Leishmania amazonensis [2] is more than 100 µM. The CC50 at 72 h in data set [4] was more than 100 µM.

Turning to `CC1(Cc2ccc(C(F)(F)F)cc2)CC(S(=O)(=O)c2ccc(F)cc2)=C(c2ccc(/C(N)=N/O)cc2)O1` (stereo unspecified), in data set [1], the selectivity ratio stood at 12.6. Also, the values for the half-maximal inhibitory concentration (IC50) in the data set with Leishmania amazonensis [2] and in the data set on Leishmania amazonensis [3] were 8.2 µM and more than 20 µM, respectively. For the same compound, in data set [4], the half-maximal cytotoxic concentration (CC50) at 72 h worked out at 103 µM.

On to `CC1(Cc2cc(C(F)(F)F)cc(C(F)(F)F)c2)CC(S(=O)(=O)c2ccc(F)cc2)=C(c2ccc(/C(N)=N/O)cc2)O1` (stereo unspecified), for which the selectivity ratio in data set [1] was found to be 8. The same compound showed an IC50 in the data set on Leishmania amazonensis [2] of 5.4 µM. Further, the CC50 at 72 h in data set [4] turned out to be 43.1 µM.

With `COc1ccc(CC2(C)CC(S(=O)(=O)c3ccc(F)cc3)=C(c3ccc(/C(N)=N/O)cc3)O2)cc1` (stereo unspecified), the solubility entry in data set [6] is listed as “Insoluble”. Besides, the selectivity ratio in data set [1] is more than 4.2. The same compound registered a half-maximal inhibitory concentration (IC50) in the data set on Leishmania amazonensis [2] of 24 µM. The CC50 at 72 h in data set [4] was more than 100 µM.

Consider `CC1(Cc2ccc(-c3ccccc3)c(F)c2)CC(S(=O)(=O)c2ccc(F)cc2)=C(c2ccc(/C(N)=N/O)cc2)O1` (stereo unspecified), for which the selectivity ratio in data set [1] worked out at 2. The compound also had a 50% inhibitory concentration (IC50) in the data set with Leishmania amazonensis [2] of 12.2 µM. The CC50 at 72 h in data set [4] is 24.5 µM.

For the compound `CC1(Cc2ccc(-c3ccccc3)cc2)CC(S(=O)(=O)c2ccc(F)cc2)=C(c2ccc(/C(N)=N/O)cc2)O1` (stereo unspecified), the selectivity ratio in data set [1] is 2.3. Also, the IC50 with Leishmania amazonensis [2] turned out to be 14.8 µM. The CC50 at 72 h in data set [4] is 33.9 µM.

With `CC1(Cc2ccc(/C(N)=N/O)cc2)CC(S(=O)(=O)c2ccc(F)cc2)=C(c2ccc(/C(N)=N/O)cc2)O1` (stereo unspecified), the solubility entry in data set [5] was “Insoluble”. In the data set on Leishmania amazonensis [2], this compound had a half-maximal inhibitory concentration (IC50) of more than 100 µM. In addition, in data set [4], the half-maximal cytotoxic concentration (CC50) at 72 h was 42.2 µM.

Regarding `CC1(Cc2cccc(C(F)(F)F)c2)CC(S(=O)(=O)c2ccc(F)cc2)=C(c2ccc(/C(N)=N/O)cc2)O1` (stereo unspecified), the selectivity ratio in data set [1] is 7.4. In the data set on Leishmania amazonensis [2], this compound showed a half-maximal inhibitory concentration (IC50) of 6.7 µM. Also, in data set [4], the CC50 at 72 h was 49.8 µM.

As for `Cc1ccc(CC2(C)CC(S(=O)(=O)c3ccc(F)cc3)=C(c3ccc(/C(N)=N/O)cc3)O2)cc1` (stereo unspecified), the selectivity ratio in data set [1] turned out to be 2.3. In the data set on Leishmania amazonensis [2], this compound displayed an IC50 of 23.2 µM. Moreover, the CC50 at 72 h in data set [4] came to 54.4 µM.

For the compound `CC1(Cc2ccccc2)CC(S(=O)(=O)c2ccc(F)cc2)=C(c2cccc(/C(N)=N/O)c2)O1` (stereo unspecified), in data set [6], the solubility entry is reported as “Insoluble”. For the same compound, the selectivity ratio in data set [1] was more than 2.7. Also, in the data set on Leishmania amazonensis [2], the midpoint of inhibition, the IC50, lay at 74.7 µM. In addition, in data set [4], the CC50 at 72 h was more than 200 µM.

Consider `COc1cc(CC2(C)CC(S(=O)(=O)c3ccc(F)cc3)=C(c3ccc(/C(N)=N/O)cc3)O2)cc(OC)c1OC` (stereo unspecified), for which, in data set [1], the selectivity ratio stood at 2. In addition, in the data set with Leishmania amazonensis [2], the midpoint of inhibition, the IC50, lay at 45.6 µM. Besides, the CC50 at 72 h in data set [4] came to 92.3 µM.

In the case of `CC1(C/C=C/c2ccc(C(F)(F)F)cc2)CC(S(=O)(=O)c2ccc(F)cc2)=C(c2ccc(/C(N)=N/O)cc2)O1` (stereo unspecified), the selectivity ratio in data set [1] stood at 2.6. Also, half-maximal inhibition with Leishmania amazonensis [2] (IC50) required 17.2 µM. Besides, the CC50 at 72 h in data set [4] is 43.9 µM.

Turning to `N=C(N)c1ccc(OCCCCCOc2ccc(C(=N)N)cc2)cc1` [PENTAMIDINE], in data set [1], the selectivity ratio is 1.5. In the data set on Leishmania amazonensis [2], this compound displayed a concentration for half-maximal inhibition (IC50) of 5.7 µM.

The values above are taken from ChEMBL document CHEMBL4196020, “Original antileishmanial hits: Variations around amidoximes” (Eur J Med Chem, 2018).
